This passage reports Relative potency results from ChEMBL document CHEMBL1121494, “Prostaglandins and congeners. 22. Synthesis of 11-substituted derivatives of 11-deoxyprostaglandins E1 and E2. Potential bronchodilators” (1980).

The test relates to Cavia porcellus. Nature of the test: Relative potency against bronchoconstrictions, induced by intravenous administration of histamine at doses […] in guinea pig. In kind it is functional. In short, it runs like this:
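Anesthetized guinea pigs (intraperitoneal urethane), curarized with iv gallamine; modified Konzett-Rossler set-up. Bronchoconstriction provoked by iv histamine or serotonin at 5.6-22.5 μg/kg, doses giving a 20 to 50 cm water rise in tracheal pressure; 12 s iv injections repeated every 5 min. Test compounds given iv. Broncholytic activity scored in at least four animals per spasmogen per dose level, expressed as potency relative to l-PGE₂.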

In turn, `CCCCC[C@H](O)/C=C/[C@H]1C(SCC(O)CO)CC(=O)[C@@H]1C/C=C\CCCC(=O)OC` (some centres undefined) displayed a Relative potency of 11.
The same measure for `CCCCCC(C)(O)/C=C/[C@H]1[C@H](SCCO)CC(=O)[C@@H]1CCCCCCC(=O)O` (mixture of isomers): 16; for `CCCCC[C@@H](O)/C=C/[C@H]1[C@H](SCCO)CC(=O)[C@@H]1C/C=C\CCCC(=O)OC`: 19; for `CCCCC[C@H](O)/C=C/[C@H]1C(SCCCS)CC(=O)[C@@H]1C/C=C\CCCC(=O)OC` (some centres undefined): 9.
For `CCCCC[C@H](O)/C=C/[C@H]1C(SCCCO)CC(=O)[C@@H]1C/C=C\CCCC(=O)OC` (some centres undefined) the value was 0.8.
Consider `CCCCC[C@H](O)/C=C/[C@H]1C(SCCN(C)C)CC(=O)[C@@H]1C/C=C\CCCC(=O)OC` (some centres undefined), for which the Relative potency is listed as 14.
For `CCCCC(C)(O)C/C=C/[C@H]1[C@H](SCCO)CC(=O)[C@@H]1C/C=C\CCCC(=O)OC` (mixture of isomers) the value was 109; for `CCCCC[C@H](O)/C=C/[C@H]1C(SCCS)CC(=O)[C@@H]1C/C=C\CCCC(=O)OC` (some centres undefined), 0.4.
For `CCCCC[C@H](O)/C=C/[C@H]1C(SCC(=O)OCC)CC(=O)[C@@H]1C/C=C\CCCC(=O)OC` (some centres undefined) the value was 3.
Consider `CCCCCC/C=C/[C@H]1[C@H](SCCO)CC(=O)[C@@H]1C/C=C\CCCC(=O)OC` (racemic), for which the Relative potency came to 14.
Regarding `CCCCC[C@H](O)/C=C/[C@H]1[C@H](SCCO)CC(=O)[C@@H]1C/C=C\CCCC(=O)OC` (racemic), the Relative potency was determined as 30.
In turn, `CCCCC[C@H](O)/C=C/[C@H]1C(SCC(=O)O)CC(=O)[C@@H]1C/C=C\CCCC(=O)OC` (some centres undefined) gave a Relative potency of 0.1.
In the case of `CCCCC[C@H](O)/C=C/[C@H]1C(SCC)CC(=O)[C@@H]1C/C=C\CCCC(=O)OC` (some centres undefined), the Relative potency was found to be 1.
For `CCCCC[C@H](O)/C=C/[C@H]1[C@H](OCCO)CC(=O)[C@@H]1C/C=C\CCCC(=O)OC` (racemic) the value was 3; for `CCCCC[C@@H](O)/C=C/[C@H]1[C@@H](SCCO)CC(=O)[C@@H]1C/C=C\CCCC(=O)OC` (racemic), 6; for `CCCCC[C@H](O)/C=C/[C@H]1[C@H](SCCO)CC(=O)[C@@H]1C/C=C\CCCC(=O)OC`, 100.
For `CCCCC[C@H](O)/C=C/[C@H]1C(Sc2cccc(O)c2)CC(=O)[C@@H]1C/C=C\CCCC(=O)OC` (some centres undefined) the value was 0.2; for `CCCCC[C@H](O)/C=C/[C@H]1[C@H](OCCO)CC(=O)[C@@H]1CCCCCCC(=O)O` (racemic), 14; for `CCCCC[C@H](O)/C=C/[C@H]1C(SCC(C)O)CC(=O)[C@@H]1C/C=C\CCCC(=O)OC` (some centres undefined), 2.
`CCCCC[C@H](O)/C=C/[C@H]1[C@H](O)CC(=O)[C@@H]1C/C=C\CCCC(=O)O` [DINOPROSTONE] came in with a Relative potency of 570.
For `CCCCC[C@H](O)/C=C/[C@H]1C(SCCO)CC(=O)[C@@H]1CCCCCCC(=O)O` (some centres undefined) the value was 104; for `CCCCC[C@H](O)/C=C/[C@H]1[C@H](SCCO)CC(=O)[C@@H]1C/C=C\CCCC(=O)O`, 55; for `CCCCC(O)C/C=C/[C@H]1[C@H](SCCO)CC(=O)[C@@H]1CCCCCCC(=O)O` (mixture of isomers), 24.
For `CCCCC[C@H](O)/C=C/C1CCC(=O)[C@@H]1C/C=C\CCCC(=O)O` (some centres undefined) the value was 92; for `CCCCCC(O)CSC1CC(=O)[C@H](C/C=C\CCCC(=O)OC)[C@H]1/C=C/[C@H](O)CCCCC` (some centres undefined), less than 0.2; for `CCCCC[C@H](O)/C=C/[C@H]1C(SCCN(CC)CC)CC(=O)[C@@H]1C/C=C\CCCC(=O)OC` (some centres undefined), 22.
The same measure for `CCCCC[C@H](O)/C=C/[C@H]1C(SCCC)CC(=O)[C@@H]1C/C=C\CCCC(=O)OC` (some centres undefined): less than 0.2; for `CCCCC[C@H](O)/C=C/[C@H]1[C@@H](SCCO)CC(=O)[C@@H]1C/C=C\CCCC(=O)OC`: 10; for `CCCCC[C@H](O)/C=C/[C@H]1C(SCCN)CC(=O)[C@@H]1C/C=C\CCCC(=O)OC` (some centres undefined): 0.3.
